Tests used:
Type in all cases: functional
SF-539 = test: Cytotoxicity against human SF539 cells assessed as cell growth at 10^-8 M after 48 hrs by SRB assay; conditions: SF-539, 48 h, read-out: Activity
MDA-MB-231 = test: Cytotoxicity against human MDA-MB-231 cells assessed as cell growth at 10^-6 M after 48 hrs by SRB assay; conditions: MDA-MB-231, 48 h, read-out: Activity
CCRF-CEM = test: Cytotoxicity against human CCRF-CEM cells assessed as cell growth at 10^-6 M after 48 hrs by SRB assay; conditions: read-out: Activity
In short: (§1)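 NCI-60 screen: lines kept in RPMI 1640 with 5% FBS, seeded at 5000–40,000 cells/well by doubling time, preincubated 24 h at 37 °C in 5% CO2. Time-zero plates TCA-fixed at drug addition. DMSO stocks diluted in medium, 48 h exposure. Fixation in cold TCA (final 10% adherent, 16% suspension), 0.4% SRB stain, solubilised in 10 mM Tris base, A515. Percent growth computed against control and time-zero.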

HCT-15 [1] = test: Cytotoxicity against human HCT15 cells assessed as cell growth at 10^-7 M after 48 hrs by SRB assay; conditions: HCT-15, 48 h, read-out: Activity
In short: (§2)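 NCI-60 five-dose screen. Cells were grown in RPMI 1640 with 5% FBS and seeded at 5000–40,000 cells/well according to doubling time. They were pre-incubated 24 h at 37 °C in 5% CO₂, and time-zero (Tz) plates were TCA-fixed at drug addition. Five 10-fold dilutions of DMSO stock were applied for 48 h. Read-out was SRB staining, 515 nm absorbance, with percent growth calculated versus Tz and untreated control.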

786-0 = test: Cytotoxicity against human 786-0 cells assessed as cell growth at 10^-4 M after 48 hrs by SRB assay; conditions: 786-0, 48 h, read-out: Activity; in short: as §1
SN12C [2] = test: Cytotoxicity against human SN12C cells assessed as cell growth at 10^-7 M after 48 hrs by SRB assay; conditions: read-out: Activity
SK-MEL-28 = test: Cytotoxicity against human SK-MEL-28 cells assessed as cell growth at 10^-4 M after 48 hrs by SRB assay; conditions: SK-MEL-28, 48 h, read-out: Activity
CAKI-1 = test: Cytotoxicity against human Caki1 cells assessed as cell growth at 10^-8 M after 48 hrs by SRB assay; conditions: CAKI-1, 48 h, read-out: Activity; in short: as §1
OVCAR-3 = test: Cytotoxicity against human OVCAR3 cells assessed as cell growth at 10^-4 M after 48 hrs by SRB assay; conditions: OVCAR-3, 48 h, read-out: Activity
NCI-H226 [3] = test: Cytotoxicity against human NCI-H226 cells assessed as cell growth at 10^-7 M after 48 hrs by SRB assay; conditions: NCI-H226, 48 h, read-out: Activity
SNB-19 = test: Cytotoxicity against human SNB19 cells assessed as cell growth at 10^-8 M after 48 hrs by SRB assay; conditions: SNB-19, 48 h, read-out: Activity
[4] = Cytotoxicity against human Hs 578T cells assessed as cell growth at 10^-5 M after 48 hrs by SRB assay; conditions: read-out: Activity; in short: as §2
UACC-62 [5] = test: Cytotoxicity against human UACC62 cells assessed as cell growth at 10^-5 M after 48 hrs by SRB assay; conditions: UACC-62, 48 h, read-out: Activity
SR = test: Cytotoxicity against human SR cells assessed as cell growth at 10^-6 M after 48 hrs by SRB assay; conditions: read-out: Activity
T47D [6] = test: Cytotoxicity against human T47D cells assessed as cell growth at 10^-7 M after 48 hrs by SRB assay; conditions: read-out: Activity
UACC-62 [7] = test: Growth inhibition of human UACC62 cells after 48 hrs by SRB assay; conditions: UACC-62, 48 h; for CC50: read-out: LC50 (the source's name)
In short: (§3)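 Adherent NCI-60 lines grown in RPMI 1640 with 5% FBS, seeded at 5000–40,000 cells/well, and preincubated 24 h at 37 °C, 5% CO2. Compound, stocked in DMSO, given either once at 10^-5 M or at five 10-fold dilutions for 48 h. Cells fixed with cold TCA (final 10%), stained with 0.4% SRB, and read at 515 nm. GI50 taken as 50% reduction in net protein increase versus time-zero and control plates.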

OVCAR-8 = test: Cytotoxicity against human OVCAR8 cells assessed as cell growth at 10^-5 M after 48 hrs by SRB assay; conditions: OVCAR-8, 48 h, read-out: Activity
M14 = test: Cytotoxicity against human M14 cells assessed as cell growth at 10^-4 M after 48 hrs by SRB assay; conditions: M14, 48 h, read-out: Activity
HL-60 = test: Cytotoxicity against human HL60 cells assessed as cell growth at 10^-7 M after 48 hrs by SRB assay; conditions: HL-60, 48 h, read-out: Activity; in short: as §2
UACC-62 [8] = test: Cytotoxicity against human UACC62 cells assessed as cell growth at 10^-6 M after 48 hrs by SRB assay; conditions: UACC-62, 48 h, read-out: Activity
T47D [9] = test: Cytotoxicity against human T47D cells assessed as cell growth at 10^-5 M after 48 hrs by SRB assay; conditions: read-out: Activity
IGROV-1 = test: Cytotoxicity against human IGROV1 cells assessed as cell growth at 10^-4 M after 48 hrs by SRB assay; conditions: IGROV-1, 48 h, read-out: Activity; in short: as §2
LOX IMVI = test: Growth inhibition of human LOXIMVI cells after 48 hrs by SRB assay; in short: as §3
SN12C [10] = test: Cytotoxicity against human SN12C cells assessed as cell growth at 10^-6 M after 48 hrs by SRB assay; conditions: read-out: Activity
TK-10 = test: Cytotoxicity against human TK10 cells assessed as cell growth at 10^-5 M after 48 hrs by SRB assay; conditions: TK-10, 48 h, read-out: Activity
SF-295 = test: Cytotoxicity against human SF295 cells assessed as cell growth at 10^-8 M after 48 hrs by SRB assay; conditions: SF-295, 48 h, read-out: Activity
[11] = Cytotoxicity against human NCI-ADR-RES cells assessed as cell growth at 10^-6 M after 48 hrs by SRB assay; conditions: read-out: Activity
HCT-15 [12] = test: Cytotoxicity against human HCT15 cells assessed as cell growth at 10^-8 M after 48 hrs by SRB assay; conditions: HCT-15, 48 h, read-out: Activity; in short: as §2
UO-31 = test: Cytotoxicity against human UO31 cells assessed as cell growth at 10^-7 M after 48 hrs by SRB assay; conditions: UO-31, 48 h, read-out: Activity
NCI-H226 [13] = test: Growth inhibition of human NCI-H226 cells after 48 hrs by SRB assay; conditions: NCI-H226, 48 h; for CC50: read-out: LC50 (the source's name); in short: as §3
A549 [14] = test: Cytotoxicity against human A549 cells assessed as cell growth at 10^-6 M after 48 hrs by SRB assay; conditions: A549, 48 h, read-out: Activity; in short: as §1
A549 [15] = test: Cytotoxicity against human A549 cells assessed as cell growth at 10^-7 M after 48 hrs by SRB assay; conditions: A549, 48 h, read-out: Activity; in short: as §1

Compound | growth at 0.01 µM (SF-539) | growth at 1 µM (MDA-MB-231) | growth at 1 µM (CCRF-CEM) | growth at 0.1 µM (HCT-15 [1]) | growth at 100 µM (786-0) | growth at 0.1 µM (SN12C [2]) | growth at 100 µM (SK-MEL-28) | growth at 0.01 µM (CAKI-1) | growth at 100 µM (OVCAR-3) | growth at 0.1 µM (NCI-H226 [3]) | growth at 0.01 µM (SNB-19) | growth at 10 µM [4] | growth at 10 µM (UACC-62 [5]) | growth at 1 µM (SR) | growth at 0.1 µM (T47D [6]) | GI50 (UACC-62 [7]) | TGI (UACC-62 [7]) | CC50 (UACC-62 [7]) | growth at 10 µM (OVCAR-8) | growth at 100 µM (M14) | also measured
COc1ccc(-c2nn3cc(-c4ccc(O)cc4O)nc3s2)cc1 | 105% | 66% | 74% | 92% | -33% | 93% | -26% | 95% | -14% | 88% | 93% | -2% | 24% | 72% | 89% | 3.47 µM | 17.7 µM | 59.4 µM | 7% | -49% | growth at 0.1 µM (HL-60): 92%; growth at 1 µM (UACC-62 [8]): 81%; growth at 10 µM (T47D [9]): -29%; growth at 100 µM (IGROV-1): -7%; GI50 (LOX IMVI): 2.58 µM; LC50 (lethal concentration, 50% net cell kill) (LOX IMVI): > 100 µM; TGI (LOX IMVI): 31.4 µM; growth at 1 µM (SN12C [10]): 80%; growth at 10 µM (TK-10): 7%; growth at 0.01 µM (SF-295): 95%; growth at 1 µM [11]: 81%; growth at 0.01 µM (HCT-15 [12]): 96%; growth at 0.1 µM (UO-31): 83%; GI50 (NCI-H226 [13]): 1.43 µM; TGI (NCI-H226 [13]): 6.95 µM; CC50 (NCI-H226 [13]): > 100 µM; growth at 1 µM (A549 [14]): 86%; growth at 0.1 µM (A549 [15]): 99%
COc1ccc(-c2nn3cc(-c4cccc(N)c4)nc3s2)cc1 | 101% | 61% | 63% | 106% | -93% | 91% | -39% | 86% | -74% | 80% | 96% | 6% | 26% | 81% | 86% | 2.92 µM | 24.4 µM | > 100 µM | 31% | -54% | growth at 0.1 µM (HL-60): 95%; growth at 1 µM (UACC-62 [8]): 71%; growth at 10 µM (T47D [9]): 7%; growth at 100 µM (IGROV-1): -18%; GI50 (LOX IMVI): 3.38 µM; LC50 (lethal concentration, 50% net cell kill) (LOX IMVI): > 100 µM; TGI (LOX IMVI): 29.5 µM; growth at 1 µM (SN12C [10]): 73%; growth at 10 µM (TK-10): 41%; growth at 0.01 µM (SF-295): 95%; growth at 1 µM [11]: 85%; growth at 0.01 µM (HCT-15 [12]): 98%; growth at 0.1 µM (UO-31): 81%; GI50 (NCI-H226 [13]): 1.53 µM; TGI (NCI-H226 [13]): 16.2 µM; CC50 (NCI-H226 [13]): 71.6 µM; growth at 1 µM (A549 [14]): 95%; growth at 0.1 µM (A549 [15]): 106%

Source: ChEMBL document CHEMBL2146441, “2,6-Disubstituted imidazo[2,1-b][1,3,4]thiadiazoles: search for anticancer agents” (2012)
